This note sets out measurements from ChEMBL document CHEMBL5113516, “2-(Fluoromethoxy)-4'-(S-methanesulfonimidoyl)-1,1'-biphenyl (UCM-1306), an Orally Bioavailable Positive Allosteric Modulator of the Human Dopamine D1 Receptor for Parkinson's Disease” (J Med Chem, 2022).

The target of data set [1] is D(1A) dopamine receptor (Homo sapiens) (UniProt P21728). Description: Positive allosteric modulation of D1R expressed in human SK-N-MC cells assessed as potentiation of DA-induced cAMP production pretreated with compound for 15 mins followed by dopamine addition measured after 15 mins by HTRF assay relative to control. Format: functional, cell-based. Particulars: dose 0.1-10 µM, time 30.0 min. In a few lines: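 Human SK-N-MC neuroblastoma cells with endogenous D1R, seeded at 1×10^4 cells/well in Opti-MEM with 500 μM IBMX. Preincubated with 10 μM compound for 15 min at 25 °C, then dopamine concentration–response for 15 min at 25 °C. Lysed and cAMP read by HTRF. Change in dopamine Emax used; >20% potentiation taken as a potential PAM.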
D(1A) dopamine receptor (Homo sapiens), sequence (P21728 whole entry): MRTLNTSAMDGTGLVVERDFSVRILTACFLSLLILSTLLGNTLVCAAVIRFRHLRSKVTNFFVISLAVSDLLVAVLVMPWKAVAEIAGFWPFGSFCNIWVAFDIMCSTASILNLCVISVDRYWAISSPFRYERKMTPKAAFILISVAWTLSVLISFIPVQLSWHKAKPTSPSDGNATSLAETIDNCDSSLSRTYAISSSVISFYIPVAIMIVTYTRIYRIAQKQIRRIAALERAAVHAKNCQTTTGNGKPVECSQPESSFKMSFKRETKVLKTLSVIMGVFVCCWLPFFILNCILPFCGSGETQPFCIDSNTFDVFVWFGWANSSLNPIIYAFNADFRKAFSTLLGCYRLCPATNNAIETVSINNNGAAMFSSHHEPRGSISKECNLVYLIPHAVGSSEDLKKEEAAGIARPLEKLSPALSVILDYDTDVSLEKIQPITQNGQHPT
In general terms: cAMP levels reflect the balance of adenylyl cyclase and phosphodiesterase activity.

Data set [2] concerns Mus musculus. Description: Anti-parkinson activity in reserpine induced C57BL/6 mouse model assessed as decrease in locomotion at 100 to 400 mg/kg, ip measured for 60 mins. Format: functional, organism-based. Particulars: dose 100-400 mg/kg. The method, boiled down: (§1)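 Male C57BL/6 mice (22–25 g), n = 10/group, given reserpine 2.5 mg/kg sc (DMSO/saline). 20 h later dosed with vehicle or 30 mg/kg po (5% NMP + 5% solutol HS-15 + 90% saline), and/or L-DOPA 100 or 400 mg/kg ip plus carbidopa 100 mg/kg ip 30 min before recording. Placed in cage 15 min after the po dose. Total distance travelled over 60 min by video tracking.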

For data set [3], the system named is Mus musculus. Description: Anti-parkinson activity in reserpine induced C57BL/6 mouse model assessed as decrease in locomotion at 30 mg/kg, po measured for 60 mins. In kind it is functional, organism-based. In a few lines: as §1
The nature of data set [4]: Toxicity in cocaine-induced hyperactive C57BL/6 mouse model assessed as hyperlocomotion at 1 mg/kg, ip pretreated for 15 mins followed by cocaine addition measured after 15 mins. Particulars: in vivo, 0.5 h, time 30 min. Format: organism-based. The method, boiled down:
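Three-month-old male C57BL/6J mice, 8 per group, habituated to injections for 5 days. Given 1 mg/kg ip in sterile saline (20 mL/kg) 15 min before cocaine 20 mg/kg sc. Placed in a 50 cm open field 5 min after cocaine. Horizontal locomotion (total distance, cm) video-tracked in 2 min blocks over 30 min.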

Data set [5] can be described thus: Ratio of drug concentration in brain to plasma in BALB/c mouse plasma at 5 mg/kg, po administered as single dose measured 0.5 to 4 hrs. Format: ADME, organism-based. Particulars: time 0.5-4 hrs. The method, boiled down:
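Male BALB/c mice given a single oral dose of 5 mg/kg. Plasma, brain and CSF levels measured over time. Brain-to-plasma concentration ratios calculated between 0.5 and 4 h.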

The test system of data set [6] is Mus musculus. Put plainly: Cognitive enhancing effect in C57BL/6J mouse assessed as ratio of novel to familiar at 1 mg/kg, ip by novel object recognition test. In kind it is functional, organism-based. Particulars: time 24-96 hrs. In a few lines: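 Three-month-old male C57BL/6J mice, 8 per condition. After 5 min habituation to an empty 40 cm open field, given 1 mg/kg ip or vehicle (0.9% NaCl). 20 min later, 10 min acquisition with two identical objects. Later 10 min test sessions at 24 and 96 h. Nose/forepaw exploration scored. Discrimination ratio = (novel − familiar)/total exploration time.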

Where [7] appears, read: filed as positive allosteric modulator.

The source made the active and inactive calls. The rule behind the calls is not given here.

As for `CC[S+]([O-])c1ccc(-c2ccccc2OCF)cc1` (centres undefined), in data set [1], the Emax (commonly the size of the effect at its maximum, as opposed to the concentration needed) stood at 16%.
On the same count and under the same terms, next, `O=C(O)c1ccc(-c2ccccc2OCF)cc1`: 7%; `O=Cc1ccc(-c2ccc(OC(F)F)cc2)cc1`: 35%.
The same measure, in the same setting: then `O=Cc1cccc(-c2ccccc2OC(F)F)c1`, with 12%; and `NC(=O)c1ccc(-c2ccccc2OCF)cc1`, with 16%; and `CNS(=O)(=O)c1ccc(-c2ccccc2OCF)cc1`, with 38%.
Same read-out and setting: then `CS(=N)(=O)c1ccc(-c2ccccc2OCF)c(Cl)c1` (centres undefined), with 20%; and `CC(=O)c1ccc(-c2ccccc2OCF)cc1`, with 11%; and `NS(=O)(=O)c1ccc(-c2ccccc2OCF)cc1`, with 31%.
As for `COC(=O)c1ccc(-c2ccccc2OCF)cc1`, the Emax in data set [1] was 28%.
Turning to `N[C@@H](Cc1ccc(O)c(O)c1)C(=O)O`, the outcome in the data set on Mus musculus [2] was Active.
As to `O=Cc1ccc(-c2ccccc2SCF)cc1`, the Emax in data set [1] worked out at 14%.
As for `O=Cc1cccc(-c2ccccc2OCF)c1`, in data set [1], the maximal response (Emax) came out at 23%.
On to `CCS(=N)(=O)c1ccc(-c2ccccc2OCF)cc1` (centres undefined), for which, in data set [1] (setting [7]), the Emax came out at 54%.
Take `CS(=N)(=O)c1ccc(-c2ncccc2OCF)cc1` (centres undefined): the maximal effect (Emax) in data set [1] came out at 1%.
For the molecule `O=Cc1ccc(-c2ccccc2OC(F)F)cc1`, in data set [1] (setting [7]), the Emax came to 45%.
As for `O=Cc1ccc(-c2cccc(OC(F)F)c2)cc1`, the Emax in data set [1] was 37%.
As for `CS(=N)(=O)c1ccc(-c2ccccc2OCF)cc1` (racemic), the Emax in data set [1] (setting [7]) is 55%. Besides, the result in the data set on Mus musculus [3], with Mus musculus [2] and with Mus musculus [6] was Active. Also, the Activity result in data set [4] is “Non-Toxic”. In addition, the concentration ratio (Kp) (as a rule, tissue or fluid exposure divided by exposure in the circulation) in data set [5] stood at 0.55.
In the case of `CN=S(C)(=O)c1ccc(-c2ccccc2OCF)cc1` (centres undefined), the Emax in data set [1] worked out at 30%.
`C[S+]([O-])c1ccc(-c2ccccc2OCF)cc1` (racemic): the maximal effect (Emax) in data set [1] (setting [7]) turned out to be 60%.
As to `O=Cc1ccc(-c2ccc(OCF)cc2)cc1`, the Emax in data set [1] was 29%.
The same measure, in the same setting: next, `CS(=N)(=O)c1ccc(-c2ccccc2OCF)cc1Cl` (centres undefined): 12%.
On the same count and under the same terms, then `O=Cc1ccc(-c2cccc(OCF)c2)cc1`, with 25%.
For the molecule `O=Cc1ccc(-c2ccccc2SC(F)F)cc1`, the Emax in data set [1] (setting [7]) was 44%.
